Source: ChEMBL document CHEMBL3425449, “Identification of MK-8133: An orexin-2 selective receptor antagonist with favorable development properties” (Bioorg Med Chem Lett, 2015)
Converted amounts (≈) assume the structure as drawn. The source made the active and inactive calls. The calls are words filed in the database; no cut-off is given here.

What was measured:
[1] = Permeability in pig LLC-PK1 cells; type: ADME, cell-based, Sus scrofa; details: read-out: permeability
How it was run: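 Passive permeability measured in LLC-PK1 cells and expressed in cm/s.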

[2] = tested on: Canis familiaris; assay: Sleep promoting activity in beagle dog assessed as increase in non-REM NREM1 sleep at 0.01 and 0.05 mg/kg, po dosed for 5 consecutive days; type: functional, organism-based; set-up: dose 0.05 mg/kg; details: Canis lupus familiaris
How it was run: (§1)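 Beagles implanted with radio-telemetry ECoG/EMG transmitters received 0.01 and 0.05 mg/kg po or vehicle (20% Vitamin E TPGS). Balanced cross-over design over 5 consecutive days. Active wake, NREM I, NREM II (including delta sleep) and REM were scored as mean within-subject change versus vehicle.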

[3] = Oral bioavailability in dog at 10 mg/kg; type: ADME, organism-based, Canis lupus familiaris; details: in vivo
How it was run: (§2)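 Dog pharmacokinetics determined after intravenous and oral administration.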

[4] = Intrinsic clearance in human microsomes; type: ADME, Microsome
[5] = organism: Homo sapiens; assay: Inhibition of CYP450 (unknown origin)
[6] = tested on: Canis familiaris; assay: Sleep promoting activity in beagle dog assessed as increase in delta sleep at 0.01 and 0.05 mg/kg, po dosed for 5 consecutive days; type: functional, organism-based; set-up: dose 0.05 mg/kg; details: Canis lupus familiaris; how it was run: as §1
[7] = tested on: CHO-K1; assay: Selectivity index, ratio of IC50 for human OX1R expressed in CHOK1 cells to IC50 for human OX2R expressed in CHOK1 cells by FLIPR assay; type: cell-based
How it was run: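 Ratio of OX1R FLIPR IC50 to OX2R FLIPR IC50. Both come from Ca2+-flux assays on human orexin receptors expressed in CHO-K1 cells, each averaged over n ≥ 2 experiments.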

[8] = Clearance in dog at 10 mg/kg, po or 2 mg/kg, iv; type: ADME, organism-based, Canis lupus familiaris; details: in vivo; how it was run: as §2
[9] = tested on: Canis familiaris; assay: Sleep promoting activity in beagle dog assessed as increase in REM2 sleep at 0.01 and 0.05 mg/kg, po dosed for 5 consecutive days; type: functional, organism-based; set-up: dose 0.05 mg/kg; details: Canis lupus familiaris, in the assay text read “NREM2 sleep” for “REM2 sleep”; how it was run: as §1
[10] = Clearance in Wistar Han rat at 10 mg/kg, po or 2 mg/kg, iv; type: ADME, organism-based; details: in vivo
How it was run: (§3)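 Pharmacokinetics in Wistar Han rats (n = 2) after intravenous and oral dosing. Oral dose was 10 mg/kg in PEG400:Tween80/water 40:10:50. IV dose was 2 mg/kg in DMSO/PEG400/water 20:60:20.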

[11] = Ratio of drug level in CSF to plasma in rat; type: ADME; details: CSF and plasma
[12] = Induction of CYP450 (unknown origin); type: ADME; details: human
[13] = tested on: Canis familiaris; assay: Sleep promoting activity in beagle dog assessed as increase in REM sleep at 0.01 and 0.05 mg/kg, po dosed for 5 consecutive days; type: functional, organism-based; set-up: dose 0.05 mg/kg; details: Canis lupus familiaris; how it was run: as §1
[14] = tested on: Mus musculus; assay: Sleep promoting activity in OX2R knock out mouse with targeted disruption of the Hcrtr2 gene assessed as effect on slow wave sleep at 30 mg/kg, po dosed for 5 consecutive days measured after 1 hr; type: functional, organism-based; set-up: dose 30 mg/kg
How it was run: (§4)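 Sleep architecture recorded in ambulatory mice (wild-type N = 7; OX2R KO N = 6) implanted with radio-telemetry transmitters for ECoG and EMG. Compound given at 30 mg/kg po; vehicle was 20% Vitamin E TPGS po. Balanced cross-over design over 5 consecutive treatment days. Read-out is mean within-subject change versus vehicle in active wake, SWS and REM.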

[15] = tested on: Rattus norvegicus; assay: Sleep promoting activity in rat assessed as reduction of active wake at 1 and 3 mg/kg, po dosed for 3 consecutive days measured after 2 hrs; type: functional, organism-based; set-up: dose 3 mg/kg
How it was run: (§5)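 Rats implanted with radio-telemetry ECoG/EMG transmitters and recorded while ambulatory. Dosed at 1 and 3 mg/kg po or with vehicle (20% Vitamin E TPGS) in a balanced cross-over over 3 consecutive days. Active wake, SWS and REM were scored in the 2 h after dosing as within-subject change versus vehicle.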

[16] = Half life in Wistar Han rat at 10 mg/kg, po or 2 mg/kg, iv; type: ADME, organism-based; details: in vivo; how it was run: as §3
[17] = Volume of distribution at steady state in Wistar Han rat at 10 mg/kg, po or 2 mg/kg, iv; type: ADME, organism-based; details: in vivo, read-out: Vdss; how it was run: as §3
[18] = tested on: Canis familiaris; assay: Sleep promoting activity in beagle dog assessed as reduction of active wake at 0.01 and 0.05 mg/kg, po dosed for 5 consecutive days; type: functional, organism-based; set-up: dose 0.05 mg/kg; details: Canis lupus familiaris; how it was run: as §1
[19] = biological target: T1, Orexin/Hypocretin receptor type 1 (Homo sapiens, UniProt O43613); assay: Antagonist activity against human OX1R expressed in CHOK1 cells assessed as inhibition of orexin A-induced […] Ca2+ mobilization by FLIPR assay; type: functional, cell-based, CHO-K1
T1 sequence (O43613 whole entry): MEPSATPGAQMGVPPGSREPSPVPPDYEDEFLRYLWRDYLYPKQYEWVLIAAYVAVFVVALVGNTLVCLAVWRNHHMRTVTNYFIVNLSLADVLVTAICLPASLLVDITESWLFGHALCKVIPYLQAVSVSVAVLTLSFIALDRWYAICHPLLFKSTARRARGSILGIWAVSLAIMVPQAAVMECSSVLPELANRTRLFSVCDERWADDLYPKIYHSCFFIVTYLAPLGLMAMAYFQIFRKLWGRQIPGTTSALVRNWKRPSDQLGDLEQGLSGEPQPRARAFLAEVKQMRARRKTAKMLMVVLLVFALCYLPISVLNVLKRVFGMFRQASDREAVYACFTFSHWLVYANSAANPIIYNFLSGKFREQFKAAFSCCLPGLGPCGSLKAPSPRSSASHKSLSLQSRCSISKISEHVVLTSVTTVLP
How it was run: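 Cell-based FLIPR assay measuring Ca2+ flux as the functional read-out of orexin receptor antagonism. Target is the human orexin receptor expressed in CHO-K1 cells.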

[20] = Lipophilicity, log D of the compound by HPLC method; type: physicochemical; details: read-out: logD
[21] = Solubility of the compound at pH 7.4; type: physicochemical; details: buffer
[22] = tested on: Mus musculus; assay: Sleep promoting activity in mouse assessed as effect on REM sleep at 30 mg/kg, po dosed for 5 consecutive days measured after 1 hr; type: functional, organism-based; set-up: dose 30 mg/kg; how it was run: as §4
[23] = Half life in dog at 10 mg/kg, po or 2 mg/kg, iv; type: ADME, organism-based, Canis lupus familiaris; details: in vivo; how it was run: as §2
[24] = Solubility of the compound at pH 7; type: physicochemical; details: buffer, read-out: solubility
[25] = Unbound fraction in rat plasma at 1 uM; type: ADME, cell-free
How it was run: (§6)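 Plasma protein binding measured at a compound concentration of 1 µM. Reported as percent unbound fraction in human, rat, dog and monkey plasma.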

[26] = Volume of distribution at steady state in dog at 10 mg/kg, po or 2 mg/kg, iv; type: ADME, organism-based, Canis lupus familiaris; details: in vivo, read-out: Vdss; how it was run: as §2
[27] = tested on: Rattus norvegicus; assay: Sleep promoting activity in rat assessed as increase in slow wave sleep at 1 and 3 mg/kg, po dosed for 3 consecutive days measured after 2 hrs; type: functional, organism-based; set-up: dose 3 mg/kg; how it was run: as §5
[28] = tested on: Mus musculus; assay: Sleep promoting activity in mouse assessed as increase in slow wave sleep at 30 mg/kg, po dosed for 5 consecutive days measured after 1 hr; type: functional, organism-based; set-up: dose 30 mg/kg; how it was run: as §4
[29] = tested on: Mus musculus; assay: Sleep promoting activity in OX2R knock out mouse with targeted disruption of the Hcrtr2 gene assessed as effect on REM sleep at 30 mg/kg, po dosed for 5 consecutive days measured after 1 hr; type: functional, organism-based; set-up: dose 30 mg/kg; how it was run: as §4
[30] = tested on: Mus musculus; assay: Sleep promoting activity in mouse assessed as reduction of active wake at 30 mg/kg, po dosed for 5 consecutive days measured after 1 hr; type: functional, organism-based; set-up: dose 30 mg/kg; how it was run: as §4
[31] = Unbound fraction in monkey plasma at 1 uM; type: ADME, cell-free, Macaca mulatta; details: rhesus monkey; how it was run: as §6
[32] = tested on: Mus musculus; assay: Sleep promoting activity in OX2R knock out mouse with targeted disruption of the Hcrtr2 gene assessed as effect on active wake at 30 mg/kg, po dosed for 5 consecutive days measured after 1 hr; type: functional, organism-based; set-up: dose 30 mg/kg; how it was run: as §4
[33] = Unbound fraction in human plasma at 1 uM; type: ADME, cell-free; how it was run: as §6
[34] = Oral bioavailability in Wistar Han rat at 10 mg/kg; type: ADME, organism-based; details: in vivo; how it was run: as §3
[35] = tested on: Rattus norvegicus; assay: Sleep promoting activity in rat assessed as increase in REM sleep at 1 and 3 mg/kg, po dosed for 3 consecutive days measured after 2 hrs; type: functional, organism-based; set-up: dose 3 mg/kg; how it was run: as §5
[36] = tested on: P-gp; assay: Substrate activity at rat P-gp assessed as efflux ratio in cell based assay; type: ADME; details: not told
[37] = Unbound fraction in dog plasma at 1 uM; type: ADME, cell-free, Canis lupus familiaris; how it was run: as §6
[38] = tested on: P-gp; assay: Substrate activity at human P-gp assessed as efflux ratio in cell based assay; type: ADME; details: not told

Papp [1]: 33 ×10⁻⁶ cm/s | bioavailability [3]: 53% | CLint scaled [4]: 17 mL/min/kg | inhibition [5]: inactive | clearance [8]: 15 mL/min/kg | clearance [10]: 37 mL/min/kg | Kp [11]: 0.1 | Activity [12]: Not Active | half-life [16]: 4.3 h | Vd [17]: 1.3 L/kg | IC50 [19]: 4.9 µM | logD [20]: 2.9 | solubility [21]: 250 µg/mL (≈ 626 µM) | half-life [23]: 0.8 h | solubility [24]: 183 µM (≈ 73.1 µg/mL) | fraction unbound at 1 µM [25]: 0.076 | Vd [26]: 0.97 L/kg | fraction unbound at 1 µM [31]: 0.239 | fraction unbound at 1 µM [33]: 0.028 | bioavailability [34]: 80% | efflux ratio [36]: 2.3 | fraction unbound at 1 µM [37]: 0.166 | efflux ratio [38]: 0.7
Compound: C[C@@H]1CC[C@@H](Oc2cc(C#N)ccn2)CN1C(=O)c1ccccc1-c1ncccn1
Activity [2]: Dose-dependent effect | Activity [6]: Dose-dependent effect | Ratio IC50 [7]: 174 | Activity [9]: Dose-dependent effect | Activity [13]: Active | Activity [14]: inactive | Activity [15]: Active | Activity [18]: Dose-dependent effect | Activity [22]: inactive | Activity [27]: Active | Activity [28]: Active | Activity [29]: inactive | Activity [30]: Active | Activity [32]: inactive | Activity [35]: Active
